{"source": "ChEMBL document CHEMBL1933063", "about": "“Investigation of chalcones and benzochalcones as inhibitors of breast cancer resistance protein” (Bioorg Med Chem, 2012)", "key": {"[1]": {"molecular_target": "T1, Broad substrate specificity ATP-binding cassette transporter ABCG2 (Homo sapiens, UniProt Q9UNQ0)", "T1 sequence (Q9UNQ0 whole entry)": "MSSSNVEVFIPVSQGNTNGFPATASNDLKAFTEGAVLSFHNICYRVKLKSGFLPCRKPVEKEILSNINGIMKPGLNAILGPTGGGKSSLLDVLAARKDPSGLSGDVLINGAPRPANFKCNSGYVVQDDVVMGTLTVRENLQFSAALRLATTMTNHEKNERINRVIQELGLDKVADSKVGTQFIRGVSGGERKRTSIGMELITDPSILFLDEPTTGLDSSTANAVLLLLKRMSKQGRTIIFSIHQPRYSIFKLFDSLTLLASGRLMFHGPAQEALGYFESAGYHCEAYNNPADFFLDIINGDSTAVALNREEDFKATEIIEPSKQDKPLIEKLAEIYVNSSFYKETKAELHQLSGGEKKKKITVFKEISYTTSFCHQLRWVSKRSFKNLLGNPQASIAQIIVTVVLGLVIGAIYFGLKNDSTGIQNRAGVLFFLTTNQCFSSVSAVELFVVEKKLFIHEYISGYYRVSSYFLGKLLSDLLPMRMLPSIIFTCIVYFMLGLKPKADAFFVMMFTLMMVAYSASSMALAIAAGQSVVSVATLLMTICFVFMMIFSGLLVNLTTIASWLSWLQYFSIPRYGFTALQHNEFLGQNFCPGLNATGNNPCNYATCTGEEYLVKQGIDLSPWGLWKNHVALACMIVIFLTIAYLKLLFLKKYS", "assay": "Inhibition of human BCRP expressed in MDCK2 cells assessed as Hoechst 33342 accumulation preincubated for 30 mins by fluorimetry", "format": "cell-based, MDCK-II", "in_short": "(§1)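 Cells washed three times in Krebs-HEPES buffer, about 20,000 per well, preincubated with test compound at varied concentrations for 30 min at 37 °C, 5% CO2. Hoechst 33342 then added (final 1 µM). Fluorescence (ex 355, em 460 nm) read every 60 s up to 120 min at 37 °C. KHB background subtracted, 100–109 min mean plotted, four-parameter logistic fit; ≥3 independent experiments.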"}, "[2]": {"molecular_target": "Multidrug resistance-associated protein 1 (Homo sapiens, UniProt P33527)", "sequence (P33527 whole entry)": "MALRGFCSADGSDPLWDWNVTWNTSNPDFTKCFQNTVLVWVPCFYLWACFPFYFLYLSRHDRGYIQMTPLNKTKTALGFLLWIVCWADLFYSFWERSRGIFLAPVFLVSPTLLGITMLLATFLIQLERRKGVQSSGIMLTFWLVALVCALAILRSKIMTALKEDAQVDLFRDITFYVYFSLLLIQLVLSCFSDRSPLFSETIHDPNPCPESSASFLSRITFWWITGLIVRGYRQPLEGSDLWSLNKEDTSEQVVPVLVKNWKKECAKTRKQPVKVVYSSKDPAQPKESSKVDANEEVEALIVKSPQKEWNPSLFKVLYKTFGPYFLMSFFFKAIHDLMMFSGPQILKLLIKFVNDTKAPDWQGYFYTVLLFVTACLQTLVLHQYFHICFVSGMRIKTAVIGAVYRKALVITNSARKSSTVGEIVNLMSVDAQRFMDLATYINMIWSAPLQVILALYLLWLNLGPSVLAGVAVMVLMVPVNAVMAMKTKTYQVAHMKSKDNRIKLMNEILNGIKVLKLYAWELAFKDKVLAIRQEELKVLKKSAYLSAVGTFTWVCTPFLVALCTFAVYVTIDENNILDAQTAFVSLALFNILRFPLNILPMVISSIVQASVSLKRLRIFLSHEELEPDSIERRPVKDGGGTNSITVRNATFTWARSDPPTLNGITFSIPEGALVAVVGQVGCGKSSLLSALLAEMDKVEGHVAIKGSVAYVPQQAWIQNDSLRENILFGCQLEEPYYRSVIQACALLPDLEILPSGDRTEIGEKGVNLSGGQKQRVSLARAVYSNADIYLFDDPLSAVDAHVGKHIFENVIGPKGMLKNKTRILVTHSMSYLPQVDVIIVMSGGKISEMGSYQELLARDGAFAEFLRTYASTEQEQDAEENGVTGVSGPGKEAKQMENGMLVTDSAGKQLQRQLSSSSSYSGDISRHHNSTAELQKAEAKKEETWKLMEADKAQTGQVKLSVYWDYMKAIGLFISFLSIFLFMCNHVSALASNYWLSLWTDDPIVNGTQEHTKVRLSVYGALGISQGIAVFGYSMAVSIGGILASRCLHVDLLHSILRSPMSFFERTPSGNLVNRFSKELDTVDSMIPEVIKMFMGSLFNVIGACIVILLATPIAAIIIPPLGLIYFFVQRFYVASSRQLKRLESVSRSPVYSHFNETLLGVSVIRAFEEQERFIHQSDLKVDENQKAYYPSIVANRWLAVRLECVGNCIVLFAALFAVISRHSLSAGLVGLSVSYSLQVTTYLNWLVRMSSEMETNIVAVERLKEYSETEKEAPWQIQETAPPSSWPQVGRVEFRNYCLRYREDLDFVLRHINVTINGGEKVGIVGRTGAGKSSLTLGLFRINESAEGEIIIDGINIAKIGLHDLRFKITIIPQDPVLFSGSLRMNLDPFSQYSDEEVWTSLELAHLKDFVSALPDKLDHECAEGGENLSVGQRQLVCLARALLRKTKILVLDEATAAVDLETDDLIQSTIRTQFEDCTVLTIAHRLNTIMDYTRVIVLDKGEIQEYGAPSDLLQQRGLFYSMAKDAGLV", "assay": "Inhibition of MRP1 overexpressed in human 2008 MRP1 cells assessed as calcein AM accumulation at 10 uM by fluorimetry", "format": "cell-based", "details": "human, 2008, 10 µM; call rule not given here", "in_short": "(§2)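 Calcein AM accumulation in A2780adr (P-gp) or 2008 MRP1 cells. Cells washed in Krebs-HEPES buffer, about 30,000 per well, preincubated 30 min with compound at 10 µM final. Calcein AM then added. Fluorescence (ex 485, em 520 nm) read every 60 s up to 90 min at 37 °C. Expressed as percent of vehicle control; n = 3.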"}, "[3]": {"molecular_target": "ATP-dependent translocase ABCB1 (Homo sapiens, UniProt P08183)", "sequence (P08183 whole entry)": "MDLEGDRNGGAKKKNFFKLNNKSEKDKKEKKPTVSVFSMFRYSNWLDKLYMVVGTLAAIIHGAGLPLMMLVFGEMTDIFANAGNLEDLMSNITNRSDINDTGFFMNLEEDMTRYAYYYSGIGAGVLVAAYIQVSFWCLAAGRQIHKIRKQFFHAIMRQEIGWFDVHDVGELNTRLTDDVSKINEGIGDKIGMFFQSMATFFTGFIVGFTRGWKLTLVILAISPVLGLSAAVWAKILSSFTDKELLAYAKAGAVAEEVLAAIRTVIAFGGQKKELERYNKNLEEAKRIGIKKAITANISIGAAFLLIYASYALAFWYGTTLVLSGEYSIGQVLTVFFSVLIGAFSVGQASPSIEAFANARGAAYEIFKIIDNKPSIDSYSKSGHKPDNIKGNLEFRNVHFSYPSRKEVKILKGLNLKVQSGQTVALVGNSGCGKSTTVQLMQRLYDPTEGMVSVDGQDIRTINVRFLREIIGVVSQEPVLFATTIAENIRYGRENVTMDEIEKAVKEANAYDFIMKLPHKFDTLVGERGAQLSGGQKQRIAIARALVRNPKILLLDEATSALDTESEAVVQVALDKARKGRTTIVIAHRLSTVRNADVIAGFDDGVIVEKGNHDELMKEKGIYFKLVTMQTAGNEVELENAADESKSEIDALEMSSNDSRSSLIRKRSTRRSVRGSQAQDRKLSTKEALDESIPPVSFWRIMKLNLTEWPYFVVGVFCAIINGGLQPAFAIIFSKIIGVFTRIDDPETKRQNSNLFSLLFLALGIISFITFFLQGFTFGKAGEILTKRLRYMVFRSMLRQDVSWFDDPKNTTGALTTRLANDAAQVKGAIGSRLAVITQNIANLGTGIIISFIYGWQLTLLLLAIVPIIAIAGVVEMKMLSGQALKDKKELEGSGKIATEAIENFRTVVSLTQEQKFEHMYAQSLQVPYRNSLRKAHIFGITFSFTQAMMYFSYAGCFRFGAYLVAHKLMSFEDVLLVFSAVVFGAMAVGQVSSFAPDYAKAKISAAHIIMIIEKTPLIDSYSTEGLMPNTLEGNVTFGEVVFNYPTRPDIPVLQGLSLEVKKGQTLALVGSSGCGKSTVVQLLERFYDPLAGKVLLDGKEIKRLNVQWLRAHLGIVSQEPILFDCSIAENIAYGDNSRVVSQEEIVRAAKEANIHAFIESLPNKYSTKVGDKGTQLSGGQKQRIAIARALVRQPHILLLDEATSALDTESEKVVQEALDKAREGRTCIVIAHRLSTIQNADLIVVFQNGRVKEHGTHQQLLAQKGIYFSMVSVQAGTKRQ", "assay": "Inhibition of MDR1 in human A2780adr cells assessed as calcein AM accumulation at 10 uM by fluorimetry", "format": "cell-based", "details": "a2780 adr", "in_short": "as §2"}, "[4]": {"molecular_target": "T1, Broad substrate specificity ATP-binding cassette transporter ABCG2", "assay": "Inhibition of BCRP in human MCF7/MX cells assessed as Hoechst 33342 accumulation preincubated for 30 mins by Fluorometry", "format": "cell-based", "in_short": "as §1"}}}
{"molecule": "O=C(/C=C/c1ccccc1Cl)c1c(O)ccc2ccccc12", "values": [{"measurement": "IC50", "setting": "[1]; read-out: IC50", "result": 5.58, "unit": "µM"}, {"measurement": "inhibition (INH)", "setting": "[2]", "result": "Not Active"}, {"measurement": "inhibition (INH)", "setting": "[3]", "result": "Active"}, {"measurement": "IC50", "setting": "[4]; read-out: IC50", "result": 5.21, "unit": "µM"}]}
{"molecule": "COc1ccc(/C=C/C(=O)c2ccccc2O)cc1", "values": [{"measurement": "IC50", "setting": "[1]; mdck-ii", "result": "Not Active"}, {"measurement": "inhibition (INH)", "setting": "[2]", "result": "Not Active"}, {"measurement": "inhibition (INH)", "setting": "[3]", "result": "Active"}, {"measurement": "IC50", "setting": "[4]; mcf7/mx", "result": "Not Active"}]}
{"molecule": "COc1ccc(/C=C/C(=O)c2ccc(O)cc2O)cc1", "values": [{"measurement": "IC50", "setting": "[1]; read-out: IC50", "result": 12, "unit": "µM"}, {"measurement": "inhibition (INH)", "setting": "[2]", "result": "Not Active"}, {"measurement": "inhibition (INH)", "setting": "[3]", "result": "Active"}, {"measurement": "IC50", "setting": "[4]; read-out: IC50", "result": 33.3, "unit": "µM"}]}
{"molecule": "O=C(/C=C/c1ccccc1Cl)c1ccc(O)cc1O", "values": [{"measurement": "IC50", "setting": "[1]; read-out: IC50", "result": 3.28, "unit": "µM"}, {"measurement": "inhibition (INH)", "setting": "[2]", "result": "Not Active"}, {"measurement": "inhibition (INH)", "setting": "[3]", "result": "Active"}, {"measurement": "IC50", "setting": "[4]; read-out: IC50", "result": 3.21, "unit": "µM"}]}
{"molecule": "O=C(/C=C/c1ccccc1)c1ccc2ccccc2c1O", "values": [{"measurement": "IC50", "setting": "[1]; read-out: IC50", "result": 9.23, "unit": "µM"}, {"measurement": "inhibition (INH)", "setting": "[2]", "result": "Not Active"}, {"measurement": "inhibition (INH)", "setting": "[3]", "result": "Active"}, {"measurement": "IC50", "setting": "[4]; read-out: IC50", "result": 24.3, "unit": "µM"}]}
{"molecule": "O=C(/C=C/c1ccccc1)c1c(O)ccc2ccccc12", "values": [{"measurement": "IC50", "setting": "[1]; read-out: IC50", "result": 2.58, "unit": "µM"}, {"measurement": "inhibition (INH)", "setting": "[2]", "result": "Not Active"}, {"measurement": "inhibition (INH)", "setting": "[3]", "result": "Active"}, {"measurement": "IC50", "setting": "[4]; read-out: IC50", "result": 2.77, "unit": "µM"}]}
{"molecule": "COc1ccc(/C=C/C(=O)c2ccc(OC)cc2OC)cc1", "note": "[METOCHALCONE]", "values": [{"measurement": "IC50", "setting": "[1]; read-out: IC50", "result": 1.91, "unit": "µM"}, {"measurement": "inhibition (INH)", "setting": "[2]", "result": "Not Active"}, {"measurement": "inhibition (INH)", "setting": "[3]", "result": "Active"}, {"measurement": "IC50", "setting": "[4]; read-out: IC50", "result": 2.34, "unit": "µM"}]}
{"molecule": "COc1ccc(/C=C/C(=O)c2ccc(OC)cc2O)cc1", "values": [{"measurement": "IC50", "setting": "[1]; read-out: IC50", "result": 2.2, "unit": "µM"}, {"measurement": "inhibition (INH)", "setting": "[2]", "result": "Not Active"}, {"measurement": "inhibition (INH)", "setting": "[3]", "result": "Active"}, {"measurement": "IC50", "setting": "[4]; read-out: IC50", "result": 4.2, "unit": "µM"}]}
{"molecule": "O=C(/C=C/c1ccccc1Cl)c1ccc2ccccc2c1O", "values": [{"measurement": "IC50", "setting": "[1]; mdck-ii", "result": "Not Active"}, {"measurement": "inhibition (INH)", "setting": "[2]", "result": "Not Active"}, {"measurement": "inhibition (INH)", "setting": "[3]", "result": "Active"}, {"measurement": "IC50", "setting": "[4]; mcf7/mx", "result": "Not Active"}]}
{"molecule": "COc1ccc(/C=C/C(=O)c2c(O)ccc3ccccc23)cc1", "values": [{"measurement": "IC50", "setting": "[1]; read-out: IC50", "result": 2.89, "unit": "µM"}, {"measurement": "inhibition (INH)", "setting": "[2]", "result": "Not Active"}, {"measurement": "inhibition (INH)", "setting": "[3]", "result": "Active"}, {"measurement": "IC50", "setting": "[4]; read-out: IC50", "result": 3.81, "unit": "µM"}]}
{"molecule": "O=C(/C=C/c1ccc(Cl)c(Cl)c1)c1c(O)ccc2ccccc12", "values": [{"measurement": "IC50", "setting": "[1]; read-out: IC50", "result": 7.26, "unit": "µM"}, {"measurement": "inhibition (INH)", "setting": "[2]", "result": "Not Active"}, {"measurement": "inhibition (INH)", "setting": "[3]", "result": "Active"}, {"measurement": "IC50", "setting": "[4]; read-out: IC50", "result": 8.78, "unit": "µM"}]}
{"molecule": "O=C(/C=C/c1ccc(Cl)cc1)c1ccc2ccccc2c1O", "values": [{"measurement": "IC50", "setting": "[1]; mdck-ii", "result": "Not Active"}, {"measurement": "inhibition (INH)", "setting": "[2]", "result": "Not Active"}, {"measurement": "inhibition (INH)", "setting": "[3]", "result": "Active"}, {"measurement": "IC50", "setting": "[4]; mcf7/mx", "result": "Not Active"}]}
{"molecule": "COc1ccc(/C=C/C(=O)c2ccccc2O)cc1OC", "values": [{"measurement": "IC50", "setting": "[1]; read-out: IC50", "result": 4.97, "unit": "µM"}, {"measurement": "inhibition (INH)", "setting": "[2]", "result": "Not Active"}, {"measurement": "inhibition (INH)", "setting": "[3]", "result": "Active"}, {"measurement": "IC50", "setting": "[4]; read-out: IC50", "result": 5.07, "unit": "µM"}]}
{"molecule": "COc1ccc(C(=O)/C=C/c2ccc(Cl)cc2)c(O)c1", "values": [{"measurement": "IC50", "setting": "[1]; read-out: IC50", "result": 10.7, "unit": "µM"}, {"measurement": "inhibition (INH)", "setting": "[2]", "result": "Not Active"}, {"measurement": "inhibition (INH)", "setting": "[3]", "result": "Active"}, {"measurement": "IC50", "setting": "[4]; read-out: IC50", "result": 13.5, "unit": "µM"}]}
{"molecule": "COc1ccc(C(=O)/C=C/c2ccccc2Cl)c(OC)c1", "values": [{"measurement": "IC50", "setting": "[1]; read-out: IC50", "result": 2.63, "unit": "µM"}, {"measurement": "inhibition (INH)", "setting": "[2]", "result": "Not Active"}, {"measurement": "inhibition (INH)", "setting": "[3]", "result": "Active"}, {"measurement": "IC50", "setting": "[4]; read-out: IC50", "result": 3.13, "unit": "µM"}]}
{"molecule": "COc1cccc(/C=C/C(=O)c2ccc(O)cc2O)c1", "values": [{"measurement": "IC50", "setting": "[1]; read-out: IC50", "result": 1.94, "unit": "µM"}, {"measurement": "inhibition (INH)", "setting": "[2]", "result": "Not Active"}, {"measurement": "inhibition (INH)", "setting": "[3]", "result": "Active"}, {"measurement": "IC50", "setting": "[4]; read-out: IC50", "result": 2.8, "unit": "µM"}]}
{"molecule": "COc1ccc(C(=O)/C=C/c2ccc(Cl)c(Cl)c2)c(O)c1", "values": [{"measurement": "IC50", "setting": "[1]; mdck-ii", "result": "Not Active"}, {"measurement": "inhibition (INH)", "setting": "[2]", "result": "Not Active"}, {"measurement": "inhibition (INH)", "setting": "[3]", "result": "Active"}, {"measurement": "IC50", "setting": "[4]; mcf7/mx", "result": "Not Active"}]}
{"molecule": "COc1ccc(/C=C/C(=O)c2ccc3ccccc3c2O)cc1", "values": [{"measurement": "IC50", "setting": "[1]; read-out: IC50", "result": 9.83, "unit": "µM"}, {"measurement": "inhibition (INH)", "setting": "[2]", "result": "Not Active"}, {"measurement": "inhibition (INH)", "setting": "[3]", "result": "Active"}, {"measurement": "IC50", "setting": "[4]; read-out: IC50", "result": 16.9, "unit": "µM"}]}
{"molecule": "COc1cc(O)c(C(=O)/C=C/c2ccccc2Cl)c(OC)c1", "values": [{"measurement": "IC50", "setting": "[1]; read-out: IC50", "result": 2.82, "unit": "µM"}, {"measurement": "inhibition (INH)", "setting": "[2]", "result": "Not Active"}, {"measurement": "inhibition (INH)", "setting": "[3]", "result": "Active"}, {"measurement": "IC50", "setting": "[4]; read-out: IC50", "result": 5.27, "unit": "µM"}]}
{"molecule": "COc1cccc(/C=C/C(=O)c2ccc(OC)cc2O)c1", "values": [{"measurement": "IC50", "setting": "[1]; read-out: IC50", "result": 1.47, "unit": "µM"}, {"measurement": "inhibition (INH)", "setting": "[2]", "result": "Not Active"}, {"measurement": "inhibition (INH)", "setting": "[3]", "result": "Active"}, {"measurement": "IC50", "setting": "[4]; read-out: IC50", "result": 3.15, "unit": "µM"}]}
{"molecule": "COc1ccc(C(=O)/C=C/c2ccc(OC)c(OC)c2)c(O)c1", "values": [{"measurement": "IC50", "setting": "[1]; read-out: IC50", "result": 1.06, "unit": "µM"}, {"measurement": "inhibition (INH)", "setting": "[2]", "result": "Not Active"}, {"measurement": "inhibition (INH)", "setting": "[3]", "result": "Active"}, {"measurement": "IC50", "setting": "[4]; read-out: IC50", "result": 2.17, "unit": "µM"}]}
